From ChEMBL document CHEMBL4371003, “Discovery of Novel Dual Mechanism of Action Src Signaling and Tubulin Polymerization Inhibitors (KX2-391 and KX2-361)” (J Med Chem, 2018)

Assays:
HT-29 [1] = experiment: Antiproliferative activity against human HT-29 cells in presence of 1.5% FCS by BrdU incorporation assay; assay type: functional, cell-based
[2] = Oral bioavailability in mouse; assay type: ADME, organism-based; details: in vivo
[3] = Antiproliferative activity against human PC3MLN4 cells; assay type: functional
HT-29 [4] = experiment: Antiproliferative activity against human HT-29 cells; assay type: functional
Jurkat = experiment: Antiproliferative activity against human Jurkat cells; assay type: functional
SW-620 = experiment: Antiproliferative activity against human SW620 cells; assay type: functional; details: for GI50: Homo sapiens, SW-620
MOLT-4 = experiment: Antiproliferative activity against human MOLT4 cells; assay type: functional
SW1088 = experiment: Antiproliferative activity against human SW1088 cells; assay type: functional
NCI-H226 = experiment: Antiproliferative activity against human NCI-H226 cells; assay type: functional; details: for GI50: Homo sapiens, NCI-H226
NCI-H460 = experiment: Antiproliferative activity against human H460 cells; assay type: functional; details: for GI50: Homo sapiens, NCI-H460
[5] = target: Proto-oncogene tyrosine-protein kinase Src (Mus musculus, UniProt P05480); experiment: Inhibition of Src autophosphorylation in mouse GL261 cells; assay type: cell-based
GL261 (Mus musculus) = experiment: Antiproliferative activity against mouse GL261 cells
[6] = Oral bioavailability in mouse at 20 mg/kg; assay type: ADME, organism-based; details: in vivo
[7] = target: T1, Proto-oncogene tyrosine-protein kinase Src (Homo sapiens, UniProt P12931); experiment: Inhibition of Src (unknown origin)
GL261 = experiment: Antitumor activity against mouse GL261 cells implanted in mouse assessed as incidence of long term survival (>100 days) at 30 mg/kg, po qd relative to control; assay type: functional
SK-N-FI = experiment: Antiproliferative activity against human SK-N-FI cells; assay type: functional
SK-N-MC = experiment: Antiproliferative activity against human SK-N-MC cells; assay type: functional
[8] = Half life in mouse; assay type: ADME, organism-based; details: in vivo
[9] = Ratio of AUC in brain to plasma of mouse at 20 mg/kg, po; assay type: ADME, organism-based; details: brain and plasma, read-out: Ratio AUC
LN-18 = experiment: Antiproliferative activity against human LN18 cells; assay type: functional
U-118-MG = experiment: Antiproliferative activity against human U118MG cells; assay type: functional
[10] = Antiproliferative activity against human U373 cells; assay type: functional, U-373MG ATCC; details: U373 MG
Daoy = experiment: Antiproliferative activity against human DaOY cells; assay type: functional
T98G = experiment: Antiproliferative activity against human T98G cells; assay type: functional
U138-MG = experiment: Antiproliferative activity against human U138MG cells; assay type: functional
U-87 MG = experiment: Antiproliferative activity against human U87 cells; assay type: functional, U-87MG ATCC
MES-SA/Dx5 = experiment: Antiproliferative activity against human MES-SA/Dx5 cells; assay type: functional
NCI/ADR-RES = experiment: Antiproliferative activity against human NCI/ADR-RES cells; assay type: functional
[11] = Cmax in solid tumor patient at 80 mg, po BID during phase 1 clinical trial; assay type: ADME, organism-based; design: dose 80 mg, route oral; details: human, in vivo
In short: (§1)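 Phase 1 trial in late-stage solid tumor patients: continuous twice-daily oral dosing, first in 4-week cycles of 3 weeks on and 1 week off, later without the off week. Plasma PK (Cmax, Tmax, half-life, Vz/F) recorded at each dose level; Cmax given in ng/ml and nM.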

[12] = tested on: Bcr/Abl fusion protein (Homo sapiens), P00519+P11274 [E255K]
Bcr/Abl fusion protein = Bcr/Abl fusion protein (Homo sapiens, UniProt P00519); experiment: Inhibition of BCR/ABL (unknown origin); assay type: protein assay
[13] = Half life in AML patient at 120 mg, po qd; assay type: ADME, organism-based; details: human, in vivo
[14] = tested on: Bcr/Abl fusion protein (Homo sapiens), P00519+P11274 [T315I]; details: Mus musculus
Homo sapiens [15] = organism: Homo sapiens; experiment: Inhibition of SRC 527F mutant (unknown origin) expressed in mouse SYF cells assessed as inhibition of cell growth in presence of 2% FCS; assay type: cell-based
K562 = experiment: Antiproliferative activity against human K562 cells; assay type: functional
[16] = target: T1, Proto-oncogene tyrosine-protein kinase Src; experiment: Inhibition of human c-SRC expressed in mouse NIH/3T3 cells assessed as reduction in cell growth; assay type: cell-based
HT-29 [17] = experiment: Antiproliferative activity against human HT-29 cells in presence of 0.5% FCS; assay type: functional, cell-based
[18] = Cmax in AML patient at 120 mg, po qd; assay type: ADME, organism-based; design: dose 120 mg, route oral; details: human, in vivo
In short: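 Phase 1b study in elderly advanced AML patients with repeated once-daily oral dosing; plasma and bone-marrow drug concentrations measured.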

[19] = Apparent volume of distribution in solid tumor patient at 40 mg, po during phase 1 clinical trial; assay type: ADME, organism-based; details: human, in vivo, read-out: Vz/F; in short: as §1
A549 = experiment: Antiproliferative activity against human A549 cells; assay type: functional
BCR/ABL1 (Mus musculus) = BCR/ABL1 (Mus musculus) (UniProt P00520+Q6PAJ1); details: Homo sapiens
RPMI-8226 = experiment: Antiproliferative activity against human RPMI8226 cells; assay type: functional
Huh-7 = experiment: Antiproliferative activity against human HuH7 cells; assay type: functional
KG-1 = experiment: Antiproliferative activity against human KG1 cells; assay type: functional
[20] = Half life in solid tumor patient at 40 mg, po during phase 1 clinical trial; assay type: ADME, organism-based; details: human, in vivo
[21] = Tmax in solid tumor patient at 40 mg, po during phase 1 clinical trial; assay type: ADME, organism-based; details: human, in vivo
RL = experiment: Antiproliferative activity against human RL cells; assay type: functional
Homo sapiens [22] = organism: Homo sapiens; experiment: Inhibition of SRC 527F mutant (unknown origin) expressed in mouse SYF cells assessed as inhibition of cell growth in presence of 10% FCS; assay type: cell-based
[23] = Ratio of AUC in tumor to plasma of mouse xenografted with human HT-29 cells at 5 mg/kg, po; assay type: ADME, organism-based; details: tumor and plasma, read-out: Ratio AUC
SK-OV-3 = experiment: Antiproliferative activity against human SKOV3 cells; assay type: functional
[24] = Antiproliferative activity against human PC3MM2 cells; assay type: functional
[25] = Half life in rat; assay type: ADME; details: in vivo
L3.6pl = experiment: Antiproliferative activity against human L3.6PL cells; assay type: functional
[26] = target: Tyrosine-protein kinase Lyn (Homo sapiens, UniProt P07948); experiment: Inhibition of LYN (unknown origin)
[27] = Drug absorption in po dosed rat; assay type: ADME, organism-based; details: in vivo, read-out: Drug absorption
[28] = Half life in po dosed mouse; assay type: ADME, organism-based; details: in vivo
769-P = experiment: Antiproliferative activity against human 769-P cells; assay type: functional
K-562R = experiment: Antiproliferative activity against human K562R cells; assay type: functional
MDA-MB-231 = experiment: Antiproliferative activity against human MDA-MB-231 cells; assay type: functional
[29] = Drug uptake in mouse brain at 10 mg/kg, po relative to peripheral drug level; assay type: ADME, organism-based
In short: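 Mice dosed orally at 10 mg/kg; brain and plasma exposure measured as AUC and expressed as brain-to-plasma AUC ratio.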

[30] = Half life in dog; assay type: ADME, Canis lupus familiaris; details: in vivo
[31] = Ratio of AUC in brain to plasma of mouse at 10 mg/kg, po; assay type: ADME, organism-based; details: brain and plasma, read-out: Ratio AUC
CCRF-HSB-2 = experiment: Antiproliferative activity against human CCRF-HSB2 cells; assay type: functional
HCT-116 = experiment: Antiproliferative activity against human HCT116 cells; assay type: functional
[32] = Cmax in CRPC patient at 40 mg, po BID during phase 2 trial by LC-MS analysis; assay type: ADME, organism-based; design: dose 40 mg, route oral; details: human, in vivo
[33] = Drug absorption in po dosed dog; assay type: ADME, organism-based, Canis lupus familiaris; details: in vivo, read-out: Drug absorption
[34] = Cmax in solid tumor patient at 50 mg, po BID measured during first monthly cycle during phase 1 clinical trial; assay type: ADME, organism-based; design: dose 50 mg, route oral; details: human, in vivo; in short: as §1
[35] = Cmax in solid tumor patient at 40 mg, po during phase 1 clinical trial; assay type: ADME, organism-based; design: dose 40 mg, route oral; details: human, in vivo; in short: as §1

T1 sequence (P12931 2-536 limits assumed): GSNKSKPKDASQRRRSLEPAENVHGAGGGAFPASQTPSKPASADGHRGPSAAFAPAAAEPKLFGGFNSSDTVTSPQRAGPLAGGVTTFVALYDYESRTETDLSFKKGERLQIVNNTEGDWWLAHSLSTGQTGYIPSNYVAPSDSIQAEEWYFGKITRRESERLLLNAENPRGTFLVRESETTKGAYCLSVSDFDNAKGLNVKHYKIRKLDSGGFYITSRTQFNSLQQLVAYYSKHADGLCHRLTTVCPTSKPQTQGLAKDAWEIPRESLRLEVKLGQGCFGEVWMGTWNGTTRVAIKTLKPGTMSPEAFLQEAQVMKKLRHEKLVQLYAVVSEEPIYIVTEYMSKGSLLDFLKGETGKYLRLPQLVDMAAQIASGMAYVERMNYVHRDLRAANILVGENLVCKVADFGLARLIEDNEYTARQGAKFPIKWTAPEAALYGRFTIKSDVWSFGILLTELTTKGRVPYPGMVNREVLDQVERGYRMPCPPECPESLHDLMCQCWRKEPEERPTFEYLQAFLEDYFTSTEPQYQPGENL
Sequence of Bcr/Abl fusion protein (P00519 whole entry, the tested form may be a part): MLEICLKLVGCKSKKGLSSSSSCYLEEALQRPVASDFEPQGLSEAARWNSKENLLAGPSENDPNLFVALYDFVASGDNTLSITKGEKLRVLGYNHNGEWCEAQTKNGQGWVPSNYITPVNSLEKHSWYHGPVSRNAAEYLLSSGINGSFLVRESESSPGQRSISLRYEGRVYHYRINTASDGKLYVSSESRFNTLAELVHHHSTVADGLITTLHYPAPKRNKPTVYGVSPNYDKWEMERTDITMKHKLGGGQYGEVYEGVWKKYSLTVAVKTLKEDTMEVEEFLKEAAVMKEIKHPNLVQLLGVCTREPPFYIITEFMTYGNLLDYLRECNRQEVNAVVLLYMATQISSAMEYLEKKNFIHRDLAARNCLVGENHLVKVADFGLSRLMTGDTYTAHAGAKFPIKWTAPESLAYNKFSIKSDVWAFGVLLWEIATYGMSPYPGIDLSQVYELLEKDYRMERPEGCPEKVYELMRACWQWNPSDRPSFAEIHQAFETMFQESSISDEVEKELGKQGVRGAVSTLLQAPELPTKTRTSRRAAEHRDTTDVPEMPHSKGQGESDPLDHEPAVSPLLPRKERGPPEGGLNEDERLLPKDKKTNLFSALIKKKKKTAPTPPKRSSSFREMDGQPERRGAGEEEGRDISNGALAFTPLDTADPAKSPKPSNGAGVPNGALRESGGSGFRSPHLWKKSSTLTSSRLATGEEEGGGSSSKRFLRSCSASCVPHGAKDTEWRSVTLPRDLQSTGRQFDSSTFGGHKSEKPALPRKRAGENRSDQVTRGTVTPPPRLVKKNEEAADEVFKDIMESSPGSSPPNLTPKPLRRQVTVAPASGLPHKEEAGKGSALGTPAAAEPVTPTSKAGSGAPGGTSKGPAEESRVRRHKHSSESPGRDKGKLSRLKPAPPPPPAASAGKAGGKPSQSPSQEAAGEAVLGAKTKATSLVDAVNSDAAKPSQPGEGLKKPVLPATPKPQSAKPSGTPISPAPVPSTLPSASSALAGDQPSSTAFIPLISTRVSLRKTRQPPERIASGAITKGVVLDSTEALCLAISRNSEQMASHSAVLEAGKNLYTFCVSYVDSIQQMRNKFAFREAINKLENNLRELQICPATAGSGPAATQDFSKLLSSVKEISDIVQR
Sequence of Bcr/Abl fusion protein (P11274 whole entry, further chain, the tested form may be a part): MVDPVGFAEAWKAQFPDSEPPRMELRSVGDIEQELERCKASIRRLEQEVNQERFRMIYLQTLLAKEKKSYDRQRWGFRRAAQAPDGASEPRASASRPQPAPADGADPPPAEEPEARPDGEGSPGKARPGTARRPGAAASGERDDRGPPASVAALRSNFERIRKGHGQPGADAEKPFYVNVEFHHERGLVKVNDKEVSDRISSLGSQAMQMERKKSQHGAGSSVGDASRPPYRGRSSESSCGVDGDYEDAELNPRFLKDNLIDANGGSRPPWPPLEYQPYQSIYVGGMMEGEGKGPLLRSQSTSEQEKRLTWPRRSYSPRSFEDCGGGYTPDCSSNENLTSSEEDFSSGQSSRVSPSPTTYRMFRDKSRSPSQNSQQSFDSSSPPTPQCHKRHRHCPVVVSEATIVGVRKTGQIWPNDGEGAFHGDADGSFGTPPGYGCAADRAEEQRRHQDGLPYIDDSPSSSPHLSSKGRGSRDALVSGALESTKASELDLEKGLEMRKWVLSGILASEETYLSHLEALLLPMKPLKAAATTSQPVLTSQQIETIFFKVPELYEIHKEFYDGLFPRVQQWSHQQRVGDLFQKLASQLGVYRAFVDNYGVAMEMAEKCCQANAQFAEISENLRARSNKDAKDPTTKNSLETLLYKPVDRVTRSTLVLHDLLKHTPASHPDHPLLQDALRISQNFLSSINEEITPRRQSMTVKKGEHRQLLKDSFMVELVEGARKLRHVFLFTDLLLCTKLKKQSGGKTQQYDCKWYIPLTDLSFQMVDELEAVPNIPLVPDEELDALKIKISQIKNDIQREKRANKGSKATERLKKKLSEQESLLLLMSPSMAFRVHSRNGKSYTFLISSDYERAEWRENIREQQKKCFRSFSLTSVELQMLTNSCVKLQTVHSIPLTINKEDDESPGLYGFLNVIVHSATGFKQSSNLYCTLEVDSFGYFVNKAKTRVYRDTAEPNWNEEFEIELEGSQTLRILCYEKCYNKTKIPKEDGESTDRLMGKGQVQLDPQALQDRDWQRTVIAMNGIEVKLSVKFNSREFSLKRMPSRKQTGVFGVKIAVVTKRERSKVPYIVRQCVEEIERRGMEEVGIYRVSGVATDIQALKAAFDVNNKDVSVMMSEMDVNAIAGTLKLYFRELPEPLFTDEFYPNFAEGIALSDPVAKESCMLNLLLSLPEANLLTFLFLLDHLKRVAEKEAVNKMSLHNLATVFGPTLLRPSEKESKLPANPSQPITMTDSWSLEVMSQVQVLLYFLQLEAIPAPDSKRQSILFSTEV
Sequence of Proto-oncogene tyrosine-protein kinase Src (Mus musculus, UniProt P05480) (P05480 2-535 limits assumed): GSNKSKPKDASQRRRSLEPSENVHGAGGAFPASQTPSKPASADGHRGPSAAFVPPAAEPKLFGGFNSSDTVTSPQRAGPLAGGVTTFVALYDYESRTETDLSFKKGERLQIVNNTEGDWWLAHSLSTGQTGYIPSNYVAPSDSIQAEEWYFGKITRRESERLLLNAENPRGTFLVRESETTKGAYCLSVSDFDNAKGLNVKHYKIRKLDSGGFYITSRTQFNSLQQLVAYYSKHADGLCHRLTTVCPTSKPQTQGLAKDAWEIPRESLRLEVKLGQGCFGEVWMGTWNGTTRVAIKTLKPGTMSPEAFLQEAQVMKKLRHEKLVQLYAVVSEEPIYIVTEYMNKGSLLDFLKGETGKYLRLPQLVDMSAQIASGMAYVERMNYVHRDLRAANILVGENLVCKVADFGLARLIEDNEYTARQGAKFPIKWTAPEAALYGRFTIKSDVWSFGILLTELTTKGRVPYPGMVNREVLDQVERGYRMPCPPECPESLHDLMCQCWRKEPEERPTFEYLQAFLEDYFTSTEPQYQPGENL
Sequence of Tyrosine-protein kinase Lyn (P07948 whole entry): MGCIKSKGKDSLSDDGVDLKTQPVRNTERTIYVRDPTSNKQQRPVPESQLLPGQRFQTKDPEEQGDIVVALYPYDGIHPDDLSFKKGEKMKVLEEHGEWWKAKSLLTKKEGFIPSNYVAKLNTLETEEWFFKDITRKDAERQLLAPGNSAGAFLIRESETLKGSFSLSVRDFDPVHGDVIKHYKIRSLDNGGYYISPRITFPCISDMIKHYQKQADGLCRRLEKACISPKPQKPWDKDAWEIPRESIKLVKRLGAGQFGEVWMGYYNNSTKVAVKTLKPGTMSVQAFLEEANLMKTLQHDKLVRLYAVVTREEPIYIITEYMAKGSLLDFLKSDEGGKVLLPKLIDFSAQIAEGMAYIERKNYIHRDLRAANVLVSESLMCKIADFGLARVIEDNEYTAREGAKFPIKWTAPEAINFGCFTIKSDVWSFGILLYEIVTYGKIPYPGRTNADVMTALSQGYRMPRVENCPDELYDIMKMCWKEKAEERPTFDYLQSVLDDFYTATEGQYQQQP

O=C(Cc1ccc(-c2ccccc2)cn1)NCc1cccc(F)c1
IC50 (HT-29 [1]): 0.338 µM | bioavailability [2]: 4%

C#CCCCN(CCOc1ccc(-c2ccc(CC(=O)NCc3ccccc3)nc2)cc1)C(=O)c1ccc(C(=O)c2ccccc2)cc1
GI50 [3]: 0.045 µM | GI50 (HT-29 [4]): 0.028 µM

Cc1nc(Nc2ncc(C(=O)Nc3c(C)cccc3Cl)s2)cc(N2CCN(CCO)CC2)n1.O [DASATINIB]
GI50 (Jurkat): 0.008 µM | GI90 (SW-620): 2.94 µM | GI50 (SW-620): 2.42 µM | GI50 (MOLT-4): 0.644 µM | GI50 (SW1088): 0.898 µM | GI50 (NCI-H226): 0.163 µM | GI50 (NCI-H460): 0.09 µM

O=C(Cc1ccc(-c2ccc(N3CCOCC3)cc2)cn1)NCc1cccc(F)c1 [KX2-361]
IC50 [5]: 0.06 µM | GI50 (GL261 (Mus musculus)): 0.057 µM | bioavailability [6]: 40% | IC50 [7]: 67 µM | Activity (GL261): 30% | GI50 (SK-N-FI): 0.011 µM | GI50 (SK-N-MC): 0.008 µM | half-life [8]: 2.5 h | Kp [9]: 1.16 | GI50 (SW1088): 0.026 µM | bioavailability [2]: 40% | GI50 (LN-18): 0.0029 µM | GI50 (U-118-MG): 0.029 µM | GI50 [10]: 0.054 µM | GI50 (Daoy): 0.016 µM | GI50 (T98G): 0.014 µM | GI50 (U138-MG): 0.051 µM | GI50 (U-87 MG): 0.076 µM

CC(=O)O[C@H]1C(=O)[C@@]2(C)[C@H]([C@H](OC(=O)c3ccccc3)[C@]3(O)C[C@H](OC(=O)[C@H](O)[C@@H](NC(=O)c4ccccc4)c4ccccc4)C(C)=C1C3(C)C)[C@]1(OC(C)=O)CO[C@@H]1C[C@@H]2O [PACLITAXEL]
GI50 (MES-SA/Dx5): 1.8 µM | GI50 (NCI/ADR-RES): 5.94 µM

O=C(Cc1ccc(-c2ccc(OCCN3CCOCC3)cc2)cn1)NCc1ccccc1 [TIRBANIBULIN]
Cmax [11]: 273 ng/mL | GI50 [12]: 0.08 µM | IC50 (Bcr/Abl fusion protein): 0.1 to 0.2 µM | half-life [13]: 2.2 h | GI50 [14]: 0.035 µM | GI50 (Jurkat): 0.01 µM | GI50 (Homo sapiens [15]): 0.023 µM | GI90 (SW-620): 0.903 µM | GI50 (SW-620): 0.109 µM | GI50 (K562): 0.013 µM | IC50 [7]: 46 µM | GI50 (MES-SA/Dx5): 0.034 µM | GI50 [16]: 0.02 µM | IC50 (HT-29 [17]): 0.005 µM | Cmax [18]: 218 ng/mL | Vd/F [19]: 681 L | GI50 [3]: 0.04 µM | GI50 (A549): 0.009 µM | IC50 (HT-29 [1]): 0.023 µM | GI50 (BCR/ABL1 (Mus musculus)): 0.085 µM | GI50 (RPMI-8226): 0.04 µM | GI50 (MOLT-4): 0.013 µM | GI50 (Huh-7): 0.009 µM | GI50 (KG-1): 0.016 µM | half-life [20]: 4 h | Tmax [21]: 1 h | GI50 (RL): 0.019 µM | GI50 (HT-29 [4]): 0.025 µM | GI50 (Homo sapiens [22]): 0.123 µM | Kp [23]: 1.52 | GI50 (SK-OV-3): 0.01 µM | bioavailability [2]: 49% | GI50 [24]: 0.009 µM | GI50 (NCI/ADR-RES): 0.056 µM | half-life [25]: 2 h | GI50 (L3.6pl): 0.025 µM | IC50 [26]: 0.1 to 0.2 µM | Fa [27]: 50 to 90% | GI90 (NCI-H226): 0.49 µM | GI50 (NCI-H226): 0.098 µM | half-life [28]: 1 h | GI50 (769-P): 0.045 µM | GI50 (K-562R): 0.00064 µM | GI50 (MDA-MB-231): 0.02 µM | Drug uptake [29]: 42% | half-life [30]: 8 h | Kp [31]: 0.42 | GI50 (CCRF-HSB-2): 0.012 µM | GI90 (HCT-116): 0.195 µM | GI50 (HCT-116; Homo sapiens, HCT-116): 0.031 µM | Cmax [32]: 61 ng/mL | Fa [33]: 50 to 90% | GI90 (NCI-H460): 0.162 µM | GI50 (NCI-H460): 0.051 µM | Cmax [34]: 231 ng/mL | Cmax [35]: 80 ng/mL
